Compound activity from PubChem BioAssay.
C8 TRAIL sens = sensitizes caspase-8 expressing cells to TRAIL | NB7+C8 cells + TRAIL, ATPlite viability luminescence | inhibition (viability loss, TRAIL sensitization), % at 10 µM | 360,000 tested, 1% active;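 active means compounds causing at least 50% loss of cell viability in the single-dose screen, relative to plate controls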
PPC-1+TRAIL kill = compounds killing PPC-1 cancer cells with TRAIL present (potentiator screen, no TRAIL-free arm) | cell killing (% activity), % at 4 µM or 5 µM | 220,000 tested, 0.41% active | PPC-1 cells + TRAIL, ATPLite viability luminescence;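 active means cell killing above 50% in the first pass at 4 µM, then a duplicate retest at 5 µM averaging 50% or more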;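 further: plate controls were cells with TRAIL plus DMSO for no effect and medium-only wells lacking cells for full effect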
FLuc inhib CS = counter-screen for luciferase assay inhibitors: firefly luciferase inhibition. ATPLite firefly luciferase biochemical luminescence, 10 min. inhibition, % at 10 µM. 200,000 tested, 1.5% active. AID 1006;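 active means inhibition above about 50% when tested at 10 µM, limit read from the data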
Target sequence (P08659 whole entry, looked up): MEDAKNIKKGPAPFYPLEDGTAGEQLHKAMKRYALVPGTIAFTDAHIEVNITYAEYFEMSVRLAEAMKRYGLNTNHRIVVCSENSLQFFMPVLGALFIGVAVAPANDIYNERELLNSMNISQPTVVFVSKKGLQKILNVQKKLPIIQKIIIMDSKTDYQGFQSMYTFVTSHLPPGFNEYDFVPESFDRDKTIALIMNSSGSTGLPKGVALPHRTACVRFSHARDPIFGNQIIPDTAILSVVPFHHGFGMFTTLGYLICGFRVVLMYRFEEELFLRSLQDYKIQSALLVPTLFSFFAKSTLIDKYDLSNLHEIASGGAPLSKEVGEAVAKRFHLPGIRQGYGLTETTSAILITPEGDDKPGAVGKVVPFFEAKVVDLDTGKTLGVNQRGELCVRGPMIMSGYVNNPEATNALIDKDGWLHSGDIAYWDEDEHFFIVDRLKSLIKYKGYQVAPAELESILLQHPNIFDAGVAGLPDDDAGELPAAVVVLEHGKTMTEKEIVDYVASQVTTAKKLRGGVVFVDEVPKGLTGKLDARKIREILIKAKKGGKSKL
FLuc stim CS = firefly luciferase counter-screen for stimulation assays | activation factor at 10 µM | ATPlite luciferase biochemical, luminescence, 10 min; 0 = ATP-free wells, 1 = DMSO control | 200,000 tested, under 10 active;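 active means luciferase activation factor, scaled between plate controls, of at least 2 with compound at 10 µM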
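Assay system: Luciferase/luciferin detection reagent, cell-free biochemical luciferase assay / Read-out: luciferase activation / Benchmarks: No-ATP low control, compound-free enzyme-plus-ATP high control / Medium: PBS buffer for ATP / Detection: luminescence measurement of luciferase light output / Schedule: 10 min at ambient temperature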
An asterisk follows results filed as active; . = not tested or not shown. Rows were chosen to be rich in hits. Some 1.5% of all compounds tested hit in one or more screens of this group.

SMILES	C8 TRAIL sens	PPC-1+TRAIL kill	FLuc inhib CS	FLuc stim CS
C/C(=N\NC(=O)c1cc(C(C)C)[nH]n1)c1ccncc1	10.5	.	.	.
COc1cccc(OC)c1C(=O)NC(=S)Nc1ccc2c(c1)OCCO2	2.6	-0.1	10.6	0.9
COc1ccc2c(c1)O/C(=C\c1sccc1C)C2=O	10.7	13.6	85.5*	0.1
O=c1cc(-c2ccccc2)[nH]c2ccccc12	8.0	7.1	4.3	1
Clc1ccc(-n2nnc(-c3nccs3)n2)cc1Cl	34.6	22.6	59.0*	0.4
CC(Sc1nnc2n1CCCCC2)C(=O)Nc1cccc(S(=O)(=O)N2CCOCC2)c1 (stereo unspecified)	4.7	.	.	.
C/C(=N\Nc1nncc2ccccc12)c1ccc(O)cc1	59.8*	.	.	.
CCOC(=O)Cc1csc(N/N=C\c2ccc(N(C)C)cc2)n1	-6.0	.	.	.
Cc1ccc(NC(=O)CSCC(=O)N(C)CC(=O)Nc2cccc3ccccc23)cc1	6.1	.	.	.
CC(C)Nc1ncnc2c1cnn2-c1ccccc1	43.0	.	78.9*	0.2
COc1cc(NCCCCC(C)N)c2nccc(C)c2c1 (stereo unspecified)	53.6*	.	.	.
c1ccc(-c2cn3nc(-c4ccccc4)sc3n2)cc1	85.3*	.	.	.
COc1ccc(-c2nc(N/N=C(\C)c3ccc(O)cc3)c3ccccc3n2)cc1	59.3*	44.5	.	.
N#Cc1c(N2C(=O)Nc3ccccc3N2O)sc2c1CCCCCC2	19.9	28.6	55.5*	0.4
NC(=S)N/N=C\c1c2ccccc2cc2ccccc12	-4.1	60.6*	-1.9	1
C#Cc1cccc(Nc2nc(NCc3ccccc3OC)nc3ccsc23)c1	45.6*	.	.	.
CCOc1ccc(C(=O)Nc2ccc3c(c2)OCCO3)cc1[N+](=O)[O-]	8.8	.	8.9	0.9
O=C(ONc1ccc(N=NC(=O)c2ccccc2O)cc1)c1ccccc1	29.5	25.1	28.8	0.7
Cc1cc(C)cc(N2C(N)=NC(N)=NC2c2cccc(Cl)c2)c1 (stereo unspecified)	68.7*	.	.	.
Cc1cc(NC(=O)c2ccccc2)sc1C	30.2	27.9	63.5*	0.4
O=C(Nc1ccc2c(c1)OCCO2)c1cccc2nc3ccccc3nc12	60.1*	23.1	0.1	1
Cc1cc(C(=O)OCC(=O)N2CCc3ccccc32)ccc1[N+](=O)[O-]	4.7	.	.	.
O=C(Nc1cccc(OC(F)(F)F)c1)[C@@H]1O[C@H](CO)[C@H](O)[C@H](O)[C@H]1O	-7.7	.	.	.
CC1(C(=O)NS(=O)(=O)c2cccc(Cl)c2)CCN1C(=O)C1(c2ccc(Cl)cc2)CCC1 (stereo unspecified)	1.8	.	.	.
Cc1nnc(NC(=O)c2nc(S(=O)(=O)Cc3ccccc3C)ncc2Cl)s1	96.8*	.	.	.
SMILES	C8 TRAIL sens	PPC-1+TRAIL kill	FLuc inhib CS	FLuc stim CS
COc1ccc2cc(-c3cc(C(=O)OCC(=O)Nc4c(C)n(C)n(-c5ccccc5)c4=O)c4ccccc4n3)ccc2c1	96.9*	92.4*	94.3*	0.1
Cc1cc(C(=O)Nc2ccc3c(c2)OCO3)cs1	35.9	48.0	65.1*	0.3
N#Cc1ccccc1N/C=C/C(=O)c1ccc(Cl)cc1	50.6*	.	.	.
O=C(Nc1ccc(N2CCOCC2)cc1)c1cc2c(s1)CCCCC2	13.7	3.1	2.4	1
CCOc1ccccc1C(=O)OCC(=O)NCCNC(=O)COC(=O)c1ccccc1OCC	-6.9	.	.	.
Cc1ccc(/C=C/C(=O)N2CCc3ccccc32)o1	16.5	-0.3	75.2*	0.2
CCOC(=O)c1ccc(N/C=C/C(=O)c2ccco2)cc1	50.6*	25.9	61.6*	0.4
CC(C)C[C@H](NC(=O)CC[C@H]1O[C@@H](n2ccc(=O)[nH]c2=O)[C@H](O)[C@@H]1O)C(=O)O	-2.4	.	.	.
COc1ccc(C2N=C(N)N=C(N)N2c2ccc(C)cc2)cc1 (stereo unspecified)	-10.1	1.0	-2.9	1
Cc1cccc(S(=O)(=O)NC2CCCCCCC2)c1	-5.9	.	.	.
O=C(Nc1ccc2c(c1)OCO2)c1ccc(Cl)s1	21.3	14.2	60.9*	0.4
COc1ccc2nc(NC(=O)CCNC(=O)c3ccco3)sc2c1	4.1	.	.	.
C/C(=N\Nc1cccc2cccnc12)c1ccccc1O	39.9	37.0	68.5*	0.3
O=C(COC(=O)C1CCCCC1)Nc1cccc(Br)c1	2.5	.	.	.
